Calls of active or inactive are those of the source.
Columns and labels:
HCC827 = experiment: Antiproliferative activity against human HCC827 cells expressing EGFR del19 mutant assessed as cell growth inhibition measured after 72 hrs by MTT assay; assay type: functional, cell-based; conditions: HCC827, 72 h
How it was run: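 HCC827 cells were kept in RPMI-1640 with 10% heat-inactivated FBS, 1% sodium pyruvate, 1% glutamine and 1% penicillin-streptomycin at 37 °C and 5% CO₂, seeded at 3000–8000/well and rested 24 h. Compounds were applied as a concentration series for 72 h. MTT (5 mg/mL stock in PBS) was given for 4 h, then medium was removed and DMSO added. IC50 came from nonlinear regression (log inhibitor vs response).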

[1] = system: von Hippel-Lindau disease tumor suppressor/Epidermal growth factor receptor (Homo sapiens), P00533+P40337 [UNDEFINED MUTATION]; experiment: Protac activity at VHL/EGFR del19 mutant in human HCC827 cells assessed as induction of EGFR degradation at 33 to 333 nM measured after 24 hrs by Western blot analysis; assay type: cell-based; conditions: dose 33-333 nM
How it was run: (§1)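 HCC827 cells seeded at 0.5–1 × 10⁶ per well, grown 24 h, then treated at the stated concentrations for 24 h. EGFR^del19 level by Western blot with anti-EGFR antibody and β-actin loading control.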

NCI-H1975 = experiment: Antiproliferative activity against human H1975 cells expressing EGFR L858R/T790M mutant assessed as cell growth inhibition measured after 72 hrs by MTT assay; assay type: functional, cell-based; conditions: NCI-H1975, 72 h
How it was run: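 MTT assay on H1975 cells grown in RPMI-1640 with 10% heat-inactivated FBS and 1% penicillin-streptomycin at 37 °C and 5% CO₂. Cells were seeded at 3000–8000 per well and left 24 h, then exposed to a concentration series for 72 h. MTT (5 mg/mL stock in PBS) was added for 4 h, supernatant removed and formazan dissolved in DMSO. IC50 was fitted by nonlinear regression (log inhibitor vs response).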

HepG2 = experiment: Antiproliferative activity against human HepG2 cells expressing VEGFR2 assessed as cell growth inhibition measured after 72 hrs by MTT assay; assay type: functional, cell-based; conditions: HepG2, 72 h
How it was run: (§2)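 Cells were seeded at 3000–8000/well and allowed 24 h, then exposed to serial compound concentrations for 72 h. MTT (5 mg/mL stock in PBS) was added for 4 h, supernatant removed and DMSO added. IC50, defined as 50% growth inhibition, was derived by nonlinear regression (log inhibitor vs response).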

[2] = target: von Hippel-Lindau disease tumor suppressor/Epidermal growth factor receptor (Homo sapiens, UniProt P00533+P40337); experiment: Protac activity at VHL/EGFR del19 mutant in human HCC827 cells assessed as induction of EGFR degradation measured after 24 hrs by Western blot analysis; assay type: cell-based; how it was run: as §1
A-431 = experiment: Antiproliferative activity against human A431 cells expressing wild type EGFR assessed as cell growth inhibition measured after 72 hrs by MTT assay; assay type: functional, cell-based; conditions: A-431, 72 h; how it was run: as §2
[3] = system: Protein cereblon/Epidermal growth factor receptor (Homo sapiens), P00533+Q96SW2 [UNDEFINED MUTATION]; experiment: Protac activity at CRBN/EGFR del19 mutant in human HCC827 cells assessed as induction of EGFR degradation at 333 nM measured after 24 hrs by Western blot analysis; assay type: cell-based; how it was run: as §1
[4] = system: Protein cereblon/Epidermal growth factor receptor (Homo sapiens), P00533+Q96SW2 [UNDEFINED MUTATION]; experiment: Protac activity at CRBN/EGFR del19 mutant in human HCC827 cells assessed as induction of EGFR degradation at 33 nM measured after 24 hrs by Western blot analysis; assay type: cell-based; how it was run: as §1
[5] = system: von Hippel-Lindau disease tumor suppressor/Epidermal growth factor receptor (Homo sapiens), P00533+P40337 [UNDEFINED MUTATION]; experiment: Protac activity at VHL/EGFR del19 mutant in human HCC827 cells assessed as induction of EGFR degradation at 1 to 33 nM incubated for 24 hrs by Western blot analysis; assay type: cell-based; conditions: dose 1-33 nM; how it was run: as §1
[6] = system: von Hippel-Lindau disease tumor suppressor/Epidermal growth factor receptor (Homo sapiens), P00533+P40337 [L858R,T790M]; experiment: Protac activity at VHL/EGFR L858R/T790M mutant in human H1975 cells assessed as induction of degradation of EGFR at 0.33 to 1 uM incubated for 24 hrs by Western blot analysis; assay type: cell-based; conditions: NCI-H1975, dose 0.33-1 µM
How it was run: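 H1975 cells, after 24 h seeding, treated at the stated concentrations for 24 h. EGFR by Western blot with β-actin loading control.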

| SMILES | IC50 (HCC827) | Activity [1] | IC50 (NCI-H1975) | IC50 (HepG2) | DC50 [2] | IC50 (A-431) | Activity [3] | Activity [4] | Activity [5] | Activity [6] |
| --- | --- | --- | --- | --- | --- | --- | --- | --- | --- | --- |
| Cc1ncsc1-c1ccc(CNC(=O)[C@@H]2C[C@@H](O)CN2C(=O)[C@@H](NCCOCCOCCOCCOCCN2CCN(c3ccc(Nc4ncc5nc(Nc6ccccc6)n(C6CCCC6)c5n4)cc3)CC2)C(C)(C)C)cc1 | 62 nM | inactive | 2890 nM | > 5000 nM | – | – | – | – | – | – |
| COc1cc2ncnc(Nc3ccc(F)c(Cl)c3)c2cc1OCCCCCOCCOCCC(=O)N[C@H](C(=O)N1C[C@H](O)C[C@H]1C(=O)NCc1ccc(-c2scnc2C)cc1)C(C)(C)C | – | – | – | – | 11.7 nM | – | – | – | – | – |
| Cc1ncsc1-c1ccc(CNC(=O)[C@@H]2C[C@@H](O)CN2C(=O)[C@@H](NCCOCCOCCOCCN2CCN(c3ccc(Nc4ncc5nc(Nc6ccccc6)n(C6CCCC6)c5n4)cc3)CC2)C(C)(C)C)cc1 | 54.4 nM | inactive | 2100 nM | > 5000 nM | – | – | – | – | – | – |
| CN1CCN(c2ccc(Nc3ncc4nc(Nc5ccccc5)n(C5CCCC5)c4n3)cc2)CC1 | 0.82 nM | – | 430 nM | > 5000 nM | – | 163 nM | – | – | – | – |
| O=C1CCC(N2Cc3c(NC(=O)CCCCCCN4CCN(c5ccc(Nc6ncc7nc(Nc8ccccc8)n(C8CCCC8)c7n6)cc5)CC4)cccc3C2=O)C(=O)N1 (centres undefined) | 1.41 nM | – | 9300 nM | > 5000 nM | – | 220 nM | inactive | Active | – | – |
| CN(CCOCCOCCN1CCN(c2ccc(Nc3ncc4nc(Nc5ccccc5)n(C5CCCC5)c4n3)cc2)CC1)CC(=O)Nc1cccc2c1CN(C1CCC(=O)NC1=O)C2=O (centres undefined) | 1.39 nM | – | 1210 nM | > 5000 nM | – | 2670 nM | inactive | Active | – | – |
| Cc1ncsc1-c1ccc(CNC(=O)[C@@H]2C[C@H](O)CN2C(=O)[C@@H](NC(=O)CCCCCCN2CCN(c3ccc(Nc4ncc5nc(Nc6ccccc6)n(C6CCCC6)c5n4)cc3)CC2)C(C)(C)C)cc1 | 15.8 nM | – | > 10000 nM | – | – | – | – | – | inactive | inactive |

Reference: ChEMBL document CHEMBL4706553, “Discovery of potent small molecule PROTACs targeting mutant EGFR” (Eur J Med Chem, 2020)
